Among all 360,000 compounds or so, about 3,600 (1%) were called active.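 The calls were made as follows: active = activation above the mean activation of all test compounds in the run plus 3 SD (cut at about 38% in these data); inactive = the rest.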 Only a selection was taken, and actives are over-represented in it overall.
Each molecule was assayed against Trace amine-associated receptor 1 (Homo sapiens) (UniProt Q96RJ0) (assay: activators of TAAR1 calcium mobilization – Fluo-8 calcium fluorescence, CHO RD-HGA16 cells, primary screen (AID 624467)). Conditions: CHO RD-HGA16 TAAR1, Fluo-8 calcium fluorescence; at 3 µM; active compounds read high; vehicle wells 0%, saturating PEA agonist 100%.
Procedure, shortened: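 Repeats: no replicates (n 1) | Material: CHO-derived RD-HGA16 cells with stable Gα16 and human TAAR1 | Technique: Kinetic Fluo-8 calcium fluorescence | Schedule: 17-24 h seeding, 75 min 37 °C dye, 30 min RT | Evaluation: % activation from peak over basal fluorescence ratio, DMSO-to-PEA scaled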

Trace amine-associated receptor 1 (Homo sapiens), sequence (Q96RJ0 whole entry, looked up): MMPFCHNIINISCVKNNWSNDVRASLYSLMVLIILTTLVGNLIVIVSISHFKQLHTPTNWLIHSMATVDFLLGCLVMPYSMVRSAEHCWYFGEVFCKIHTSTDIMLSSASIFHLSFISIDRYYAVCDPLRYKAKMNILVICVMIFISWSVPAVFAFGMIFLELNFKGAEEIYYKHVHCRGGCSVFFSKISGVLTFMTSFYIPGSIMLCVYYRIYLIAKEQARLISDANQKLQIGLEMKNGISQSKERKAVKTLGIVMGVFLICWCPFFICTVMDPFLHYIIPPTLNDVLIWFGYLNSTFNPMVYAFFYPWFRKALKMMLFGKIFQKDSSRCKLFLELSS

Structure (SMILES)	activation
CC(=O)NC1=NN(C(C)=O)C(C)(c2ccc(Cl)s2)S1 (centres undefined)	5.71% (inactive)
COc1cccc(CNc2nc(NCc3cccs3)nc3ccsc23)c1	39% (active)
COc1ccc(-n2c(-c3ccc(Cl)cc3)n[nH]c2=S)c(OC)c1	1% (inactive)
Cc1nc(C(=O)Nc2ccc(Cl)cc2)sc1C1(C)CC(c2ccccc2)=NO1 (centres undefined)	5.24% (inactive)
COC(=O)C1=C(C)NC(=S)NC1c1ccc(OC)cc1 (centres undefined)	1.73% (inactive)
C=CCNC(=O)c1sc(SC)cc1-c1ccc(Cl)cc1	4.3% (inactive)
Cn1c(=O)c(=O)n(C)c2cc(S(=O)(=O)NCCc3ccccc3)ccc21	82.3% (active)
COc1ccc(OCC(O)CNC(=O)Nc2ccc(Cl)cc2)cc1 (centres undefined)	9.53% (inactive)
Cc1ccn2c(=O)c(C(=O)NCCC3=CCCCC3)c(O)nc2c1	75.2% (active)
CCOC(=O)Cc1csc(NC(NC(=O)OCC)(C(F)(F)F)C(F)(F)F)n1	11.4% (inactive)
CCCCNc1cccc2c1S(=O)(=O)N[C@@H](C)CO2	-1.01% (inactive)
CN(C)CCCNC(=S)N1CCN(c2nc(-c3ccccc3)cs2)CC1	3.41% (inactive)
Cc1ccccc1C(=O)N[C@H](C(=O)N1CCC[C@H]1C(=O)NCc1ccccc1)C(C)C	1.24% (inactive)
Cc1c([N+](=O)[O-])c(N)nn1C	2.61% (inactive)
CN[C@H]1C[C@H]2c3[nH]c4c(-c5ccccc5)cccc4c3CCN2C(=O)[C@H]1[C@H](C)O	4.95% (inactive)
CC(C)[C@H]1COCCS(=O)(=O)N1Cc1ccccc1-c1cccc2c1sc1ccccc12	1.46% (inactive)
CCCOCC(O)CC(CC)C(=O)NNC(=S)Nc1ccccc1 (centres undefined)	6.99% (inactive)
CCCCCc1c(-c2cccc(Br)c2)ncn1CCc1ccccc1OC	50.1% (active)
CSc1ccccc1NC(=O)C(C)N1C(=O)c2ccccc2S1(=O)=O (centres undefined)	2.86% (inactive)
CCOC(=O)C1=C(CC)Nc2ccccc2N=C1NC(=O)c1cccc(S(=O)(=O)N2CCCC2)c1	7.96% (inactive)
O=C(NC1CC1)C1=C[C@H](c2c[nH]c3ccccc23)C[C@H](OCc2ccc(CO)cc2)O1	5.4% (inactive)
CN1C(=O)CN2CCc3ccccc3C2c2cc(Cl)ccc21 (centres undefined)	3.95% (inactive)
CN1C(=O)C2CC(O)C(SC3CC4C(=O)N(C)C(=O)C4CC3O)CC2C1=O (centres undefined)	-0.78% (inactive)
CC1(C(=O)NS(=O)(=O)c2cccc(F)c2)CCN1C(=O)c1cccc2ccccc12 (centres undefined)	-0.17% (inactive)

Reference: PubChem BioAssay AID624467 (The Scripps Research Institute Molecular Screening Center, 2012)
